Source: PubChem
In the library only some 1.5% were active in any assay of this set; here they are far more common.
APJ antagonist: APJ receptor antagonism | P35414 | CHO-K1 APJ beta-arrestin complementation, luminescence | inhibition, % at 20 µM | 330,000 tested, 0.32% active;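 active = inhibition above about 40% at 20 µM, limit read from the data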;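 note: cells challenged with 10 nM apelin-13 agonist together with compound; plate controls were apelin-13 plus DMSO wells for no effect and DMSO wells lacking apelin-13 for full effect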
Target sequence (P35414 whole entry, looked up): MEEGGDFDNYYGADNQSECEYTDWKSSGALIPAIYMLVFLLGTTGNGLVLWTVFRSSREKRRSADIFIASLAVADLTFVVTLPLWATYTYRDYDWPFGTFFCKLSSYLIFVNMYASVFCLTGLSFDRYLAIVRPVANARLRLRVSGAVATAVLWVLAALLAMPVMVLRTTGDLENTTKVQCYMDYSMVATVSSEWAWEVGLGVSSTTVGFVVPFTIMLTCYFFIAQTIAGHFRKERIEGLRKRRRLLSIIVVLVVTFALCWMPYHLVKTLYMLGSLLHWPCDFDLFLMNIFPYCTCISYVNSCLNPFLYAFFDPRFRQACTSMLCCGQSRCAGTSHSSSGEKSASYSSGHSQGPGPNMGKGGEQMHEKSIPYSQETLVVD
EBI2 antag: EBI2 (human) antagonism | P32249 | EBI2 beta-arrestin recruitment, luminescence, 7a,25-OHC stimulated | inhibition, % at 5 µM | 360,000 tested, 0.81% active | AID 651636; in the data active = inhibition above about 38%;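 note: enzyme fragment complementation signal reports receptor beta-arrestin coupling in cells; 0% = agonist plus DMSO wells and 100% = wells without agonist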
CXCR6 block: CXCR6 (human) receptor inhibition; inhibition, % at 20 µM; O00574; CHO-K1 PathHunter CXCR6 beta-arrestin, luminescence; 360,000 tested, 0.36% active; AID 602244; in the data active = inhibition above about 34%, passing the limit was not always enough;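 note: antagonist mode with CXCL16 agonist at 10 nM final; 0% = 10 nM CXCL16 with DMSO and 100% = unstimulated wells without agonist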
APJ ag: APJ receptor agonism | CHO-K1 APJ PathHunter beta-arrestin, luminescence; 0% DMSO wells, 100% apelin | activation, % at 20 µM | 330,000 tested, 0.11% active;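 active = activation more than six SD over the plate average, tested at 20 µM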;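 note: 0% = DMSO alone and 100% = apelin-13 at 10 nM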
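system = engineered CHO-K1 APJ arrestin reporter cells | input = 1000 cells per well | timing = overnight seeding, 90 min compound at 25 °C, 1 h detection | measured by = enzyme-fragment complementation luminescence | read-out = beta-arrestin recruitment to APJ as agonist activity, luminescent signal | control set = negative DMSO alone, positive Apelin-13 at 10 nM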
CCR6 antagonist: CCR6 (human) receptor antagonism; CHO-K1 CCR6 PathHunter beta-arrestin, luminescence, CCL20-stimulated; inhibition, % at 20 µM; 340,000 tested, 0.49% active;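 active = compounds whose inhibition of the agonist-driven luminescence signal at 20 µM reaches about 50%, limit read from the data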;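 note: cells stimulated with CCL20 at 14 nM final; plate controls were DMSO with CCL20 for no effect and DMSO without agonist for full effect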
EBI2 conf: EBI2 (human) antagonism, single concentration confirmation; shares compounds with EBI2 antag; EBI2 beta-arrestin luminescence, 7a,25-OHC antagonism; inhibition, % at 5 µM; 2,400 tested, 29% active; AID 651997;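 active = inhibition of at least 50%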
EBI2 ag: EBI2 agonism counter-screen | shares compounds with EBI2 antag | EBI2-expressing cells, agonist mode, luminescence, 60 min; 0% vehicle, 100% 7α,25-dihydroxycholesterol control | activation, % at 5 µM | 2,400 tested, under 10 active;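 active = activation of at least 50%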
bGal cs: beta-galactosidase inhibition counter-screen; purified beta-galactosidase, luminescent Galacton Star, 15 min; AID 652176; 2,400 tested, 1% active; inhibition, % at 5 µM; shares compounds with EBI2 antag;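 active = replicate-average signal at least 3 plate SD below neutral wells, shown as high inhibition, flagging enzyme-inhibiting false positives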;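 note: 0% = DMSO wells with enzyme and 100% = wells lacking enzyme; higher means stronger loss of beta-gal luminescence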
* = called active by the depositor; nt = not tested or not shown.

SMILES | APJ antagonist | EBI2 antag | CXCR6 block | APJ ag | CCR6 antagonist | EBI2 conf | EBI2 ag | bGal cs
CCOC(=O)[C@]12CCCC=C1N(Cc1ccco1)C(=O)[C@H](CC(=O)NCCCCc1ccccc1)C2 | nt | 17 | 10 | nt | nt | nt | nt | nt
COc1ccc(/C=C/C(=O)Nc2ccc(C(N)=O)cc2)cc1OC | 2 | 4 | -3 | 1 | -2 | nt | nt | nt
COC(=O)C1CCN(C(=O)COC(=O)c2ccc(=O)n(Cc3ccccc3)n2)CC1 | -46 | 1 | -12 | 3 | 13 | nt | nt | nt
COc1cc(C(=O)NCCc2c[nH]c3ccccc23)ccc1OCc1c(C)noc1C | -13 | 61* | -5 | 5 | 8 | 49 | 0 | -19
COc1ccc(NC2=CC(=O)CC(c3ccccc3)C2)cc1 (stereo unspecified) | -17 | 52* | 12 | -6 | 5 | 31 | 2 | 13
COc1ccc(C(=O)C2CCN(C(=O)c3ccc(OC)cc3)CC2)cc1 | 2 | 58* | -2 | -1 | 11 | 34 | 0 | -17
O=C(c1cc(-c2ccc(Br)cc2)n[nH]1)N1CCN(C(=O)c2ccccc2Br)CC1 | -7 | 84* | -1 | 1 | 6 | 52* | 1 | -15
CNC[C@H]1Oc2c(NS(=O)(=O)c3ccccc3)cccc2C(=O)N([C@H](C)CO)C[C@@H]1C | -5 | -15 | -4 | -4 | -2 | nt | nt | nt
O=[N+]([O-])c1cccc(N=Cc2sc3ccccc3c2O)c1 | -17 | nt | nt | 1 | nt | nt | nt | nt
Cc1cc(C)c2oc(C(=O)N3CCN(Cc4ccccc4)CC3)cc(=O)c2c1 | 13 | 58* | 3 | -1 | 10 | 32 | -1 | -10
COc1ccc(-c2cc(C(=O)N3CCN(Cc4ccccc4)CC3)no2)cc1OC | -27 | -18 | -12 | -2 | -8 | nt | nt | nt
CNC(C)C(=O)NC(C(=O)N1CCCC1C(=O)Nc1ccc2ncccc2c1)C(C)C (stereo unspecified) | 4 | -18 | -4 | -3 | 2 | nt | nt | nt
FCCCOc1ccc(/C=N/OCc2c(Cl)cccc2Cl)cc1 | 3 | 35 | -1 | -1 | -1 | nt | nt | nt
Cc1ccc(N2CC(C(=O)N3CCC(C(=O)NC(C)(C)C)CC3)CC2=O)cc1 (stereo unspecified) | -1 | -5 | -4 | -3 | 8 | nt | nt | nt
C=CC[C@@H](CC(=O)N[C@H](CO)Cc1ccccc1)C(=O)NCCOC(=O)[C@@H](CC=C)CC(=O)OC(C)(C)C | 7 | -6 | 4 | -1 | -1 | nt | nt | nt
O=C(NC(c1ccc(F)cc1)c1ccc2ccccc2n1)C1CCN(CCOc2ccc(Cl)cc2)CC1 (stereo unspecified) | nt | 73* | 8 | nt | nt | 51* | 1 | 4
CCOC(=O)C1=C(O)/C(=C/c2ccc(OCC(=O)O)c(OCC)c2)SC1=Nc1ccc(OC)cc1 | 13 | -6 | -2 | -4 | 12 | nt | nt | nt
CCOC(=O)c1ccc(N=c2sc(C(=O)OC)cc(=O)n2-c2ccc(C(=O)OCC)cc2)cc1 | 7 | 79* | 11 | -1 | 23 | 74* | 1 | 7
O=P(NC1CCCCC1)(c1ccccc1)c1ccccc1 | nt | 1 | -1 | nt | 6 | nt | nt | nt
CCOC(=O)C1=C(C)Nc2sc(C(=O)c3ccc(F)cc3)c(N)c2C1c1ccc(C(=O)OC)cc1 (stereo unspecified) | 8 | 37* | 2 | -4 | 17 | 23 | -2 | -5
COc1cc2c(cc1OC)C(C)=NCC2 | 4 | -5 | 1 | -4 | -11 | nt | nt | nt
CCC(=O)N1CCN(c2ccc(NC(=O)COc3ccc(CC)cc3)cc2)CC1 | -5 | -2 | 2 | 0 | 10 | nt | nt | nt
O=C(c1cc(C2CC2)on1)N1CCN(C(c2ccccc2)c2ccccc2)CC1 | 9 | 13 | 13 | -4 | 17 | nt | nt | nt
N#C/C(=C\c1ccc(Br)s1)C(=O)N1CCN(c2ccccc2)CC1 | 7 | 73* | 9 | 2 | 5 | 21 | 0 | 8
O=C(/C=C/c1cn(-c2ccccc2)nc1-c1cccnc1)c1ccco1 | -4 | 44* | 8 | 1 | 14 | 65* | 3 | 2
SMILES | APJ antagonist | EBI2 antag | CXCR6 block | APJ ag | CCR6 antagonist | EBI2 conf | EBI2 ag | bGal cs
O=C(Nc1ccc(F)cc1F)NC1CCN(Cc2c(F)cccc2Cl)CC1 | -16 | -3 | 3 | -1 | 1 | nt | nt | nt
O=C(CSc1nnc(CNC(=O)c2ccccc2)o1)NCc1ccccc1Cl | -9 | -1 | 9 | 6 | 7 | nt | nt | nt
CCOc1cc(CNc2ccccc2)cc(Br)c1OCc1ccc(F)cc1 | -7 | 49* | 11 | -1 | 17 | 14 | 0 | 3
COc1ccc([C@H]2CC(=O)C=C(c3cc(Cl)cc(Cl)c3)C2)cc1 | 6 | 46* | 0 | -3 | 13 | 19 | -2 | -17
O=C(CSc1ccccc1Cl)N1CCC(c2nc3ccccc3s2)CC1 | -8 | 13 | -24 | 3 | -8 | nt | nt | nt
O=C1c2cnc3nc(SCc4cccc(Cl)c4)nn3c2CC2c3ccccc3CCN12 (stereo unspecified) | 22 | 42* | 16 | -7 | 23 | 24 | -4 | -7
COc1ccc(CNC(=O)CN2C(=O)NC3(CCCCCCC3)C2=O)cc1 | -7 | 2 | -6 | -3 | 4 | nt | nt | nt
Cc1cccc(N2CCN(C(=O)c3ccc4[nH]c(C)c(C)c4c3)CC2)c1C | -2 | 69* | -3 | -1 | -20 | 51* | 0 | -6
C[C@]12c3[nH]c4cc(-c5ccco5)ccc4c3CCN1C(=O)[C@@H](CC(=O)NCC13CC4CC(CC(C4)C1)C3)C[C@@H]2C(=O)N1CCCCC1 | nt | 44* | 4 | nt | 14 | 13 | -1 | -4
COc1ccc(N2CC(C(=O)Nc3ccc(S(=O)(=O)N4CCCC4)cc3)CC2=O)cc1 (stereo unspecified) | 9 | 50* | 0 | 0 | 6 | 17 | 0 | -12
COC(=O)Cn1cnc(C(=O)Nc2ccc(C)c(C)c2)n1 | nt | -11 | 1 | nt | 14 | nt | nt | nt
O=C(CCCOc1ccccc1)N1CCN(S(=O)(=O)c2cccs2)CC1 | 17 | 29 | 4 | -3 | 8 | nt | nt | nt
COc1ccc(NC(=O)c2cc(=O)c3ccccc3o2)cn1 | 10 | 5 | -9 | 0 | 13 | nt | nt | nt
